Results: ChEMBL document CHEMBL2434960 (Eur J Med Chem, 2013)

Each molecule was assayed against Replicase polyprotein 1a (Severe acute respiratory syndrome-related coronavirus, UniProt P0C6U8) (assay: Inhibition of SARS coronavirus 3CL-protease by fluorescence assay).
Procedure, shortened: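 Protease inhibition was measured by a fluorometric assay. Substrate concentration was held constant while inhibitor concentration was varied, and the kinetic parameters gave Ki values.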

First: CC(C)C[C@H](NC(=O)c1c[nH]c2ccccc12)C(=O)N[C@@H](C[C@@H]1CCNC1=O)C(=O)c1nc2ccccc2s1
Second: CC(C)C[C@H](NC(=O)c1cc2ccccc2o1)C(=O)N[C@@H](C[C@@H]1CCNC1=O)C(=O)c1nc2ccccc2s1
The Ki of the first is 21-fold lower: 680 nM for the first, 14000 nM for the second. The first binds more tightly here.

`COc1ccc2[nH]c(C(=O)N[C@@H](CC(C)C)C(=O)N[C@@H](C[C@@H]3CCNC3=O)C(=O)c3nc4ccccc4s3)c(C)c2c1` and `CCc1c(C(=O)N[C@@H](CC(C)C)C(=O)N[C@@H](C[C@@H]2CCNC2=O)C(=O)c2nc3ccccc3s2)[nH]c2ccc(OC)cc12` are within 1.5-fold of each other in Ki: 6700 nM for the first, 7500 nM for the second.

Going from `CC(C)C[C@H](NC(=O)C1Cc2ccccc2N1)C(=O)N[C@@H](C[C@@H]1CCNC1=O)C(=O)c1nc2ccccc2s1` (stereo partly specified) to `CC(C)C[C@H](NC(=O)C1CCC(=O)N1)C(=O)N[C@@H](C[C@@H]1CCNC1=O)C(=O)c1nc2ccccc2s1` (mixture of isomers), the Ki rises from 120 nM to 2700 nM (22-fold).

Compared with `CC(C)C[C@H](NC(=O)c1nc2ccccc2s1)C(=O)N[C@@H](C[C@@H]1CCNC1=O)C(=O)c1nc2ccccc2s1`, `CC(C)C[C@H](NC(=O)c1ccc[nH]1)C(=O)N[C@@H](C[C@@H]1CCNC1=O)C(=O)c1nc2ccccc2s1` is 2.1-fold higher in Ki: 800 nM for the first, 1700 nM for the second.

First: CC(C)C[C@H](NC(=O)c1cc2cc(O)ccc2[nH]1)C(=O)N[C@@H](C[C@@H]1CCNC1=O)C(=O)c1nc2ccccc2s1
Second: COc1ccc2cc(C(=O)N[C@@H](CC(C)C)C(=O)N[C@@H](C[C@@H]3CCNC3=O)C(=O)c3nc4ccccc4s3)[nH]c2c1
The Ki of the first is 2.1-fold lower: 160 nM for the first, 330 nM for the second. The first binds more tightly here.

Work on `CC(C)C[C@H](NC(=O)c1cc2c(OC(C)C)cccc2[nH]1)C(=O)N[C@@H](C[C@@H]1CCNC1=O)C(=O)c1nc2ccccc2s1` yielded a Ki of 48 nM.
